We go through eight molecules from ChEMBL document CHEMBL4334479, “Trichocadinins B-G: Antimicrobial Cadinane Sesquiterpenes from Trichoderma virens QA-8, an Endophytic Fungus Obtained from the Medicinal Plant Artemisia argyi” (2019).

In brackets after ≈: the same amount, converted by molar mass. Activity calls are given as the source filed them.

For orientation: MIC means the smallest concentration in the dilution series that meets the test's criterion for growth inhibition.

Common to all, as to assay type: functional
For one assay, the system named is Fusarium graminearum. Briefly: Antifungal activity against Fusarium graminearum QDAU 10 by microplate XTT assay. Summed up: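 Plant-pathogenic fungal strain supplied by Qingdao Agricultural University; MIC determined by microplate assay with amphotericin B as positive control.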
(Tetrazolium dyes change colour on reduction, which living cells bring about.)

The subject of another assay is Bipolaris sorokiniana. Briefly: Antifungal activity against Bipolaris sorokiniana QDAU 7 by microplate XTT assay. A digest of the protocol: (§1)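 Plant-pathogenic fungi, provided by Qingdao Agricultural University, were tested in a microplate assay with amphotericin B as the positive control.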
The subject of a further assay is Alternaria solani. Briefly: Antifungal activity against Alternaria solani QDAU 14 by microplate XTT assay. Summed up: as §1
A further assay relates to Vibrio harveyi. The assay can be described thus: Antibacterial activity against Vibrio harveyi QDIO 7 by microplate XTT assay. Summed up: (§2)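 Bacterial strains tested in a microplate assay with chloramphenicol as the positive control. Activity is reported as MIC in μg/mL.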
Another assay relates to Micrococcus luteus. Briefly: Antibacterial activity against Micrococcus luteus QDIO 3 by microplate XTT assay. Summed up:
as §2

Another assay concerns Vibrio anguillarum. The assay can be described thus: Antibacterial activity against Vibrio anguillarum QDIO 6 by microplate XTT assay. A digest of the protocol: as §2
A further assay relates to Fusarium solani. Briefly: Antifungal activity against Fusarium solani QDAU 15 by microplate XTT assay. A digest of the protocol: as §1
A further assay deals with Vibrio vulnificus. Briefly: Antibacterial activity against Vibrio vulnificus QDIO 9 by microplate XTT assay. A digest of the protocol:
as §2

In assay [1] the test system is Fusarium oxysporum f. sp. cucumerinum. Briefly: Antifungal activity against Fusarium oxysporum f.sp.cucumerinum QDAU 16 by microplate XTT assay. A digest of the protocol: as §1
The next assay has as its system Edwardsiella tarda. Briefly: Antibacterial activity against Edwardsiella tarda QDIO 2 by microplate XTT assay. A digest of the protocol:
as §2

Assay [2] relates to Botryosphaeria berengeriana. The assay can be described thus: Antifungal activity against Physalospora pyricola Nose QDAU 12 by microplate XTT assay. A digest of the protocol:
as §1

Assay [3] relates to Fusarium oxysporum f. sp. radicis-lycopersici. The assay can be described thus: (§3) Antifungal activity against Fusarium oxysporum f.sp. radicis-lycopersici QDAU 5 by microplate XTT assay. A digest of the protocol: as §1
The subject of assay [4] is Colletotrichum gloeosporioides. The assay can be described thus: Antifungal activity against Glomerella cingulata QDAU 2 by microplate XTT assay. A digest of the protocol: as §1
A further assay concerns Pseudomonas aeruginosa. Briefly: Antibacterial activity against Pseudomonas aeruginosa QDIO 4 by microplate XTT assay. A digest of the protocol:
as §2

The subject of assay [5] is Ceratobasidium cornigerum. The assay can be described thus: Antifungal activity against Ceratobasidium cornigerum QDAU 8 by microplate XTT assay. A digest of the protocol: as §1
Another assay deals with Penicillium digitatum. The assay can be described thus: Antifungal activity against Penicillium digitatum QDAU 11 by microplate XTT assay. Summed up: as §1
Another assay has as its system Cytospora mali. The assay can be described thus: Antifungal activity against Valsa mali QDAU 13 by microplate XTT assay. A digest of the protocol:
as §1

The next assay deals with Bipolaris maydis. Briefly: Antifungal activity against Helminthosporium maydis QDAU 18 by microplate XTT assay. A digest of the protocol:
as §1

The test system of the next assay is Vibrio parahaemolyticus. Briefly: Antibacterial activity against Vibrio parahaemolyticus QDIO 8 by microplate XTT assay. Summed up: as §2
In another assay the test system is Aeromonas hydrophila. The assay can be described thus: Antibacterial activity against Aeromonas hydrophila QDIO 1 by microplate XTT assay. Summed up: as §2
Assay [6] concerns Colletotrichum gloeosporioides. Briefly: Antifungal activity against Colletotrichum gloeosporioides Penz-QDAU 9 by microplate XTT assay. Summed up:
as §1

Assay [7] has as its system Fusarium oxysporum f. sp. momordicae. The assay can be described thus: (§4) Antifungal activity against Fusarium oxysporum f.sp.momordicae QDAU 17 by microplate XTT assay. A digest of the protocol:
as §1

The subject of the next assay is Escherichia coli. Briefly: Antibacterial activity against Escherichia coli EMBLC 1 by microplate XTT assay. A digest of the protocol:
as §2

Assay [8] can be described thus: as §3. Summed up:
as §1

A short description of assay [9]: as §4. Summed up: as §1

With `C[C@H](CO)[C@H]1CCc2coc3cc(C(=O)O)cc1c23`, the MIC entry (in the assay on Fusarium graminearum; in the assay on Micrococcus luteus; with Vibrio anguillarum; in the assay on Vibrio vulnificus; with Edwardsiella tarda; in [3]) was “inactive” throughout. Besides, the MIC entry (in assay [5]; in the assay on Cytospora mali; in the assay on Bipolaris maydis; in assay [6]; in assay [7]) was “inactive” in each case. For the same molecule, the minimal inhibitory concentration (MIC) with Bipolaris sorokiniana was found to be 8 µg/mL (≈ 30.7 µM); in the assay on Alternaria solani it was 32 µg/mL (≈ 123 µM); against Vibrio harveyi, 16 µg/mL (≈ 61.5 µM); against Fusarium solani, 32 µg/mL (≈ 123 µM); in assay [1] it was 2 µg/mL (≈ 7.68 µM); in assay [2], 4 µg/mL (≈ 15.4 µM). In addition, the minimal inhibitory concentration (MIC) in assay [4] is 4 µg/mL (≈ 15.4 µM); in the assay with Pseudomonas aeruginosa, 8 µg/mL (≈ 30.7 µM); against Penicillium digitatum it was 8 µg/mL (≈ 30.7 µM); against Vibrio parahaemolyticus it was 32 µg/mL (≈ 123 µM); against Aeromonas hydrophila, 64 µg/mL (≈ 246 µM); in the assay with Escherichia coli, 16 µg/mL (≈ 61.5 µM).

Turning to `CC(C)[C@H]1CCc2coc3cc(C(=O)O)cc1c23`, the MIC stood at 8 µg/mL (≈ 32.7 µM) against Fusarium graminearum; 1 µg/mL (≈ 4.09 µM) against Bipolaris sorokiniana; 4 µg/mL (≈ 16.4 µM) against Alternaria solani; 8 µg/mL (≈ 32.7 µM) in the assay on Vibrio harveyi; 32 µg/mL (≈ 131 µM) against Micrococcus luteus; 4 µg/mL (≈ 16.4 µM) in the assay on Fusarium solani. Moreover, the MIC against Vibrio vulnificus came to 64 µg/mL (≈ 262 µM); in [1] it was 1 µg/mL (≈ 4.09 µM); in [2], 4 µg/mL (≈ 16.4 µM); in [8] it was 64 µg/mL (≈ 262 µM); in [4] it was 1 µg/mL (≈ 4.09 µM); against Pseudomonas aeruginosa it was 8 µg/mL (≈ 32.7 µM). The MIC in assay [5] was 16 µg/mL (≈ 65.5 µM); with Penicillium digitatum it was 8 µg/mL (≈ 32.7 µM); in the assay on Cytospora mali, 16 µg/mL (≈ 65.5 µM); against Vibrio parahaemolyticus, 4 µg/mL (≈ 16.4 µM); in the assay with Aeromonas hydrophila, 8 µg/mL (≈ 32.7 µM); in assay [6], 8 µg/mL (≈ 32.7 µM). The values for the MIC (in [9]; in the assay with Escherichia coli) were 2 µg/mL (≈ 8.19 µM) and 8 µg/mL (≈ 32.7 µM), respectively. For the same molecule, the MIC entry with Vibrio anguillarum, with Edwardsiella tarda and in the assay with Bipolaris maydis was “inactive” throughout.

In the case of `CC(C)[C@H]1CCC(=O)c2cc(O)c(C(=O)O)cc21`, the MIC entry in the assay on Fusarium graminearum, with Bipolaris sorokiniana, in the assay with Alternaria solani, in the assay on Vibrio harveyi, in the assay with Micrococcus luteus and in the assay on Fusarium solani was “inactive” throughout. In addition, the MIC entry (in the assay with Vibrio vulnificus; in assay [3]; in assay [4]; with Pseudomonas aeruginosa; in [5]; in the assay with Penicillium digitatum) was “inactive” throughout. Also, the MIC entry (in the assay on Cytospora mali; in the assay on Bipolaris maydis; in the assay on Vibrio parahaemolyticus; in the assay with Aeromonas hydrophila; in assay [6]; in assay [7]) was “inactive” each time. Moreover, the MIC result in the assay on Escherichia coli is “inactive”. Also, the minimum inhibitory concentration (MIC) in the assay on Vibrio anguillarum was found to be 2 µg/mL (≈ 8.06 µM); in [1], 64 µg/mL (≈ 258 µM); in the assay with Edwardsiella tarda it was 1 µg/mL (≈ 4.03 µM); in assay [2] it was 4 µg/mL (≈ 16.1 µM).

Regarding `C[C@@H]1[C@H](O)[C@@H](C)/C=C/C=C/C=C/C=C/C=C/C=C/C=C/[C@H](O[C@@H]2O[C@H](C)[C@@H](O)[C@H](N)[C@@H]2O)C[C@@H]2O[C@](O)(C[C@@H](O)C[C@@H](O)[C@H](O)CC[C@@H](O)C[C@@H](O)CC(=O)O[C@H]1C)C[C@H](O)[C@H]2C(=O)O` [AMPHOTERICIN B], the MIC against Fusarium graminearum is 2 µg/mL (≈ 2.16 µM); against Bipolaris sorokiniana it was 0.5 µg/mL (≈ 0.541 µM); in the assay on Alternaria solani, 2 µg/mL (≈ 2.16 µM); in the assay on Fusarium solani, 4 µg/mL (≈ 4.33 µM); in [1], 0.5 µg/mL (≈ 0.541 µM); in assay [2] it was 2 µg/mL (≈ 2.16 µM). The minimum inhibitory concentration (MIC) in assay [8] turned out to be 2 µg/mL (≈ 2.16 µM); in assay [4], 0.5 µg/mL (≈ 0.541 µM); in [5] it was 8 µg/mL (≈ 8.66 µM); against Penicillium digitatum, 2 µg/mL (≈ 2.16 µM); against Cytospora mali, 8 µg/mL (≈ 8.66 µM); in the assay with Bipolaris maydis, 2 µg/mL (≈ 2.16 µM). For the same molecule, the minimum inhibitory concentration (MIC) in assay [6] was 0.5 µg/mL (≈ 0.541 µM); in assay [9], 1 µg/mL (≈ 1.08 µM).

Take `C=C1CC[C@H](C(C)C)[C@@H]2C=C(C(=O)O)CC[C@H]12`: the MIC result in the assay on Fusarium graminearum, in the assay on Bipolaris sorokiniana, in the assay with Alternaria solani, in the assay with Vibrio anguillarum, in the assay on Fusarium solani and in the assay with Edwardsiella tarda was “inactive” in each case. Also, the MIC entry (in assay [5]; with Penicillium digitatum; in the assay with Bipolaris maydis; in [6]; in assay [7]) was “inactive” throughout. Further, the minimal inhibitory concentration (MIC) against Vibrio harveyi was 2 µg/mL (≈ 8.53 µM); in the assay on Micrococcus luteus, 32 µg/mL (≈ 137 µM); against Vibrio vulnificus, 64 µg/mL (≈ 273 µM); in assay [1], 16 µg/mL (≈ 68.3 µM); in assay [2], 8 µg/mL (≈ 34.1 µM); in assay [8], 64 µg/mL (≈ 273 µM). Further, the MIC in [4] was determined as 1 µg/mL (≈ 4.27 µM); in the assay with Pseudomonas aeruginosa, 4 µg/mL (≈ 17.1 µM); against Cytospora mali it was 32 µg/mL (≈ 137 µM); with Vibrio parahaemolyticus, 8 µg/mL (≈ 34.1 µM); against Aeromonas hydrophila, 8 µg/mL (≈ 34.1 µM); in the assay on Escherichia coli, 8 µg/mL (≈ 34.1 µM).

For `O=C(N[C@H](CO)[C@H](O)c1ccc([N+](=O)[O-])cc1)C(Cl)Cl` [CHLORAMPHENICOL], the minimal inhibitory concentration (MIC) came out at 1 µg/mL (≈ 3.09 µM) against Vibrio harveyi; 4 µg/mL (≈ 12.4 µM) with Micrococcus luteus; 1 µg/mL (≈ 3.09 µM) against Vibrio anguillarum; 1 µg/mL (≈ 3.09 µM) against Vibrio vulnificus; 0.5 µg/mL (≈ 1.55 µM) against Edwardsiella tarda; 2 µg/mL (≈ 6.19 µM) against Pseudomonas aeruginosa. Besides, the MIC in the assay with Vibrio parahaemolyticus was 4 µg/mL (≈ 12.4 µM); in the assay with Aeromonas hydrophila it was 4 µg/mL (≈ 12.4 µM); in the assay on Escherichia coli, 2 µg/mL (≈ 6.19 µM).

`C=C1CC[C@H](C(C)C)[C@H]2C=C(C(=O)O)C[C@@H](O)[C@H]12`: the MIC entry in the assay on Fusarium graminearum, in the assay on Bipolaris sorokiniana, in the assay with Alternaria solani, with Vibrio harveyi, in the assay with Micrococcus luteus and in the assay with Vibrio anguillarum was “inactive” in each case. Further, the MIC entry (in the assay on Fusarium solani; in the assay on Vibrio vulnificus; in the assay with Edwardsiella tarda; in assay [4]; in the assay on Pseudomonas aeruginosa; in [5]) was “inactive” each time. Also, the MIC result (with Cytospora mali; in the assay on Bipolaris maydis; with Vibrio parahaemolyticus; with Aeromonas hydrophila; in assay [6]; in assay [7]) was “inactive” throughout. The MIC result in the assay with Escherichia coli was “inactive”. Further, the MIC in assay [1] is 32 µg/mL (≈ 128 µM); in assay [2] it was 1 µg/mL (≈ 3.99 µM); in assay [8], 64 µg/mL (≈ 256 µM); in the assay on Penicillium digitatum, 16 µg/mL (≈ 63.9 µM).

In the case of `CC(C)[C@H]1CC[C@@H](C)[C@]2(O)CCC(C(=O)O)=C[C@H]12`, the MIC result with Fusarium graminearum, in the assay with Bipolaris sorokiniana, in the assay with Alternaria solani, with Vibrio harveyi, with Micrococcus luteus and in the assay with Vibrio anguillarum was “inactive” each time. Also, the MIC entry (in the assay with Fusarium solani; in the assay on Vibrio vulnificus; in the assay with Edwardsiella tarda; in assay [2]; in assay [3]; in assay [4]) was “inactive” each time. Further, the MIC result (in the assay on Pseudomonas aeruginosa; in assay [5]; with Penicillium digitatum; in the assay with Cytospora mali; in the assay on Vibrio parahaemolyticus; in the assay with Aeromonas hydrophila) was “inactive” each time. The MIC result (in assay [6]; in assay [7]; in the assay on Escherichia coli) was “inactive” in each case. Further, the MIC is 32 µg/mL (≈ 127 µM) in [1] and 16 µg/mL (≈ 63.4 µM) against Bipolaris maydis.
